The list is not random: actives were taken first. Their share in the collection is about 3.5%.
MrgX1 agonist = agonists of human MrgX1 receptor, primary screen, HEK293 cells, Fluo-4 calcium flux | AID 588627, 2011 | 310,000 compounds, 0.44% hits | Fluo-4 calcium fluorescence, agonist mode; stronger effect = higher value | B-score at 10 µM | Mas-related G-protein coupled receptor member X1 (Homo sapiens), Q96LB2;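 active = calcium response B-score plate-corrected fluorescence ratio at least 3 library SD, with starting fluorescence B-score inside 5 SD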
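System – MrgX1-expressing HEK293 cells · Incubation – cells plated overnight, dye loaded 0.5 h 37 °C, 0.5 h room temperature · Technique – kinetic Fluo-4 NW fluorescence of intracellular calcium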
RGS4 act = RGS4 potentiators or activators, primary screen, cell-based, HEK293 M3R inducible RGS4, calcium flux | carbachol calcium flux Fluo4; stronger effect = lower value | B-score at 10 µM | 310,000 compounds, 0.92% hits | AID 463111, 2010;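 active = B-score of the integrated calcium signal more than 4 SD below the library mean, with starting fluorescence not abnormally high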;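 note: negative B-score means reduced calcium response which marks RGS4 activation or potentiation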
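Assay system: Inducible-RGS4 HEK293 cells carrying M3 receptor | Schedule: Compound preincubation 20 min at room temperature before agonist | Signal: Kinetic calcium fluorescence imaging with Fluo4-AM dye, 2 µM | Read-out basis: B score from integrated fluorescence ratio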
MrgX1 PAM = positive allosteric modulators of MrgX1, primary screen, HEK293 cells, Fluo-4 calcium flux. AID 588675, 2011. 310,000 compounds, 0.63% hits. B-score at 10 µM. FDSS; stronger effect = higher value;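 active = plate-corrected calcium response at least 3 library SD above typical, normal starting fluorescence, not activating the receptor alone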;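 note: compound read alongside a low EC10 to EC30 dose of BAM8-22 agonist; peak minus trough fluorescence over baseline measured at the second addition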
MrgX1 antagonist = antagonists of human MrgX1 receptor, primary screen, HEK293 cells, Fluo-4 calcium flux. B-score at 10 µM. BAM8-22 antagonism; stronger effect = lower value. Mas-related G-protein coupled receptor member X1 (Homo sapiens), Q96LB2. 310,000 compounds, 1.3% hits;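 active = calcium-response B-score plate-corrected more than 3 library SD below zero, starting fluorescence within 5 deviations, no agonist response on first addition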;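 note: peak minus trough fluorescence over baseline after final BAM8-22 challenge near maximal dose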
RGS4 block = RGS4 inhibitors, primary screen, cell-based, HEK293 M3R inducible RGS4, calcium flux. AID 463165, 2010. B-score at 10 µM. Fluo-4 calcium flux; stronger effect = higher value; triggered by carbachol at its EC20. 310,000 compounds, 0.45% hits. Regulator of G-protein signaling 4 (Homo sapiens), P49798;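 active = B-score, a plate-corrected calcium signal, over three deviations above library mean, with baseline fluorescence within five deviations of library mean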;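 note: RGS4 expression induced by doxycycline in cells with stable M3 receptor; B-score is computed from the integrated fluorescence ratio over baseline after carbachol; higher B-score means a larger calcium signal and so more RGS4 inhibition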
Target sequence (P49798 whole entry, looked up): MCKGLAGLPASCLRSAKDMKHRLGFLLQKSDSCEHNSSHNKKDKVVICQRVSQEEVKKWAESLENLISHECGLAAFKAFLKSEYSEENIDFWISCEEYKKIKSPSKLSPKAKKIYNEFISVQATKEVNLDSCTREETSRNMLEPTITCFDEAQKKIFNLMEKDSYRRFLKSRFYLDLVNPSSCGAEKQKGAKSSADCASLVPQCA
* marks the source's active call; other numbers are inactive results; i = inactive; x = no result shown.

SMILES	MrgX1 agonist	RGS4 act	MrgX1 PAM	MrgX1 antagonist	RGS4 block
CC(C)N(C(=O)C(=O)c1cccn1-c1ccccc1C#N)C(C)C	i	i	i	i	i
C=CCn1c(SCC(=O)NCC2CCCO2)nc2scc(-c3ccccc3)c2c1=O (stereo not given)	i	i	i	-5.2*	i
Cc1ccc(S(=O)(=O)c2nnn3c2nc(NCCCN2CCCC2=O)c2ccccc23)cc1C	i	i	i	i	i
CCC(=O)Nc1cccc(C2=NOC3(C2)C[C@@H](C(N)=O)N(C(=O)c2ccccc2C(=O)c2ccccc2)C3)c1 (stereo not given in full)	i	i	i	-8*	i
CC(=O)Nc1sc2c(c1C(c1ccccc1Cl)N1CCN(CCO)CC1)CCCC2 (stereo not given)	i	-7.5*	i	i	i
O=C(NCc1ccc2c(c1)OCO2)C1CC(=O)N(CCc2ccc(Cl)cc2)C1 (stereo not given)	i	i	i	i	i
CCC(C(=O)OCC(=O)Nc1cccc(C(C)=O)c1)c1ccccc1 (stereo not given)	i	i	i	i	i
CN1CCN(CCCNC(=O)c2ccc(/C=C3/Sc4ccccc4N(Cc4cccc(Cl)c4)C3=O)cc2)CC1	x	-7.7*	x	x	i
CCN(CCCC(=O)c1ccc(F)cc1)CCc1ccccc1	i	-7.1*	i	i	i
O=C(Nc1ccccc1Cl)C1(c2ccccc2)CC1(Cl)Cl (stereo not given)	i	-7*	i	i	i
CCOC(=O)c1cc(C)nc(Sc2ccc(C)cc2)c1C#N	i	i	i	i	i
COc1ccccc1N(CC(=O)Nc1c(C)n(C)n(-c2ccccc2)c1=O)S(=O)(=O)c1ccc(C)cc1	i	i	i	-5.5*	i
COc1ccccc1Oc1ncnc2sccc12	i	i	i	i	i
O=C(CN1CCCCC1)N1c2ccccc2Oc2ccccc21	i	-7.5*	i	i	i
Cc1ccc(S(=O)(=O)N2CCN(Cc3ccccc3)CC2)c(C)c1N(C)S(=O)(=O)c1ccccc1	i	i	i	i	i
COc1cc(/C=N/N=C(N)N)ccc1OCc1ccc(Cl)cc1	30*	i	i	i	i
CCOc1ccc(-c2nn(-c3ccccc3)cc2/C=C2\SC(=S)N(C3CCS(=O)(=O)C3)C2=O)cc1 (stereo not given)	i	-8.3*	i	i	i
O=C1COc2ccc(C(=O)/C=C/c3ccccc3)cc2N1	33*	i	i	i	i
CC(=O)c1ccccc1NC(=O)c1ccc2c(c1)NC(=O)C(C)S2 (stereo not given)	i	i	i	i	i
O=C(O)Cc1ccc(NC(=O)C2CC=CCC2C(=O)O)cc1 (stereo not given)	i	i	i	-8.3*	i
Cc1ccccc1C(=O)NNC(=O)c1ccc(F)cc1	i	i	i	-7.1*	i
CCOC1=C/C(=C/c2c(N)n3nc(CC(=O)N4CCCC4)sc3nc2=O)C=CC1=O	31*	i	i	i	i
C=CCOc1ccc(C2OC34CCCCC3C(C#N)(C#N)C2(C#N)C(=N)O4)cc1 (stereo not given)	27*	i	i	i	i
COc1ccc(Cl)cc1C(=O)OCC(=O)N(C)CC(=O)Nc1ccc(F)cc1	i	i	i	i	i
O=C(O)CCNS(=O)(=O)c1ccc2c(c1)OCCCO2	i	i	i	i	i
SMILES	MrgX1 agonist	RGS4 act	MrgX1 PAM	MrgX1 antagonist	RGS4 block
COC(=O)c1ccc(C(=O)N(C)C2CCCN(Cc3ccccc3F)C2)cc1 (stereo not given)	i	i	i	i	i
Cc1ccc(C(=O)N2CCCc3ccccc32)c(F)c1F	i	i	i	i	i
COc1ccccc1-n1cc(CN2CCN(C3CCCC3)C(CCO)C2)cn1 (stereo not given)	i	i	i	i	i
C=CCc1c(C)nc(SC)nc1Nc1ccc(C(=O)O)cc1	i	i	i	i	i
c1ccc(CC2CCN(c3ncnc4sccc34)CC2)cc1	x	i	x	x	i
O=c1cc(-c2ccccc2)c2cc(Cl)c(O)c(CN3CCOCC3)c2o1	i	i	9.8*	i	i

Screens: PubChem BioAssay, Johns Hopkins Ion Channel Center
